From ChEMBL document CHEMBL2406928, “Discovery of novel insulin-like growth factor-1 receptor inhibitors with unique time-dependent binding kinetics” (ACS Med Chem Lett, 2013) come the findings set out here.

A word on the Cmax: it is the maximum level reached in the sampled fluid or tissue. In general, bioavailability refers to the share of a dose that reaches the circulation, judged against a reference dose that is usually intravenous. Read a high bioavailability as good availability. In general, Tmax refers to the time at which the peak concentration occurs. Broadly, the clearance is the volume of plasma or blood freed of the substance per unit of time. A low value points to a low capacity for elimination.

Data set [1] deals with Insulin-like growth factor 1 receptor (Homo sapiens) (UniProt P08069).
Data set [2] relates to Mus musculus. Description: In vivo inhibition of IGF-1R phosphorylation in human GEO cells xenografted in nu/nu CD1 mouse at 2 mg/kg, po measured up to 48 hrs relative to control. In kind it is functional. The method in brief: (§1)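 Single oral dose of 2 mg/kg to mice bearing GEO colon cancer xenografts (IGF-1R/IGF-II autocrine loop). Phosphorylation of IGF-1R and of IR in tumors followed over time up to 48 h after dosing, expressed as inhibition versus control.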
(In xenograft studies the graft and the host belong to different species.)

Data set [3] is described as follows: Cmax in CD1 mouse at 2.5 mg/kg, po. The class given is ADME, organism-based. Also on record: dose 2.5 mg/kg, route oral. The settings on record: in vivo.
For data set [4], the system named is Mus musculus. Description: In vivo inhibition of IR phosphorylation in human GEO cells xenografted in nu/nu CD1 mouse at 2 mg/kg, po measured up to 48 hrs relative to control. In kind it is functional. The method in brief:
as §1

A short description of data set [5]: Oral bioavailability in CD1 mouse at 2.5 mg/kg. In kind it is ADME, organism-based. The settings on record: plasma.
Data set [6] in a line: Aqueous solubility of the compound. To be noted: buffer. In kind it is physicochemical.
Another data set has as its system GEO. Description: (§2) Antitumor activity against human GEO cells xenografted in nu/nu CD1 mouse assessed as tumor growth inhibition administered as intermittent dosing regimen relative to vehicle-treated control. In kind it is functional.
Data set [7] can be described thus: Plasma concentration in CD1 mouse at 2.5 mg/kg, po measured at 8 hrs. In kind it is ADME, organism-based. Also on record: dose 2.5 mg/kg, route oral.
Data set [8] is described as follows: Tmax in CD1 mouse at 2.5 mg/kg, po. The class given is ADME, organism-based. Also on record: dose 2.5 mg/kg, route oral. The settings on record: in vivo.
The nature of data set [9]: Plasma concentration in CD1 mouse at 2.5 mg/kg, po measured at 24 hrs. In kind it is ADME, organism-based. Details: dose 2.5 mg/kg, route oral.
Data set [10] can be described thus: Antitumor activity against human GEO cells xenografted in nu/nu CD1 mouse assessed as tumor growth inhibition at 2 mg/kg, po q7d administered for 14 days measured twice per week relative to vehicle-treated control. The settings on record: 336 h, read-out: TGI.
Data set [11] is described as follows: Clearance in CD1 mouse at 5 mg/kg, iv. The settings on record: in vivo. Also on record: dose 5 mg/kg, route intravenous. In kind it is ADME, organism-based.
Data set [12] can be described thus: Volume of distribution at steady state in CD1 mouse at 5 mg/kg, iv. In kind it is ADME, organism-based. Details: dose 5 mg/kg, route intravenous. The settings on record: in vivo, read-out: Vdss.
A short description of data set [13]: Plasma concentration in CD1 mouse at 5 mg/kg, po measured at 8 hrs. In kind it is ADME, organism-based. Details: dose 5 mg/kg, route oral.
The nature of data set [14]: Volume of distribution at steady state in CD1 mouse at 0.5 mg/kg, iv. The class given is ADME, organism-based. Details: dose 0.5 mg/kg, route intravenous. The settings on record: in vivo, read-out: Vdss.
Data set [15] in a line: Tmax in CD1 mouse at 5 mg/kg, po. The class given is ADME, organism-based. Also on record: dose 5 mg/kg, route oral. To be noted: in vivo.
Data set [16] can be described thus: Antitumor activity against human GEO cells xenografted in nu/nu CD1 mouse assessed as tumor growth inhibition at 5 mg/kg, po qd administered for 14 days measured twice per week relative to vehicle-treated control. In kind it is functional. The settings on record: 336 h, read-out: TGI. Summed up:
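GEO human colon cancer xenografts in mice; oral dosing at 5 mg/kg once daily, days 1–14. Tumor volumes expressed as mean percentage of initial volume ± SE; TGI calculated relative to vehicle-treated group.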

Data set [17] in a line: Plasma concentration in CD1 mouse at 5 mg/kg, po measured at 24 hrs. Also on record: dose 5 mg/kg, route oral. The class given is ADME, organism-based.
Data set [18] is described as follows: Oral bioavailability in CD1 mouse at 5 mg/kg. In kind it is ADME, organism-based. The settings on record: plasma.
Data set [19] is described as follows: as §2. The class given is functional.
A short description of data set [20]: Cmax in CD1 mouse at 5 mg/kg, po. Also on record: dose 5 mg/kg, route oral. In kind it is ADME, organism-based. The settings on record: in vivo.
The nature of data set [21]: Clearance in CD1 mouse at 0.5 mg/kg, iv. The settings on record: in vivo. In kind it is ADME, organism-based. Details: dose 0.5 mg/kg, route intravenous.

Calls of active or inactive are those of the source. The calls are words filed in the database; no cut-off is given here. A value given as a limit tells only on which side of the number the result lay.

Chain of Insulin-like growth factor 1 receptor (Homo sapiens) (P08069 31-736 limits assumed): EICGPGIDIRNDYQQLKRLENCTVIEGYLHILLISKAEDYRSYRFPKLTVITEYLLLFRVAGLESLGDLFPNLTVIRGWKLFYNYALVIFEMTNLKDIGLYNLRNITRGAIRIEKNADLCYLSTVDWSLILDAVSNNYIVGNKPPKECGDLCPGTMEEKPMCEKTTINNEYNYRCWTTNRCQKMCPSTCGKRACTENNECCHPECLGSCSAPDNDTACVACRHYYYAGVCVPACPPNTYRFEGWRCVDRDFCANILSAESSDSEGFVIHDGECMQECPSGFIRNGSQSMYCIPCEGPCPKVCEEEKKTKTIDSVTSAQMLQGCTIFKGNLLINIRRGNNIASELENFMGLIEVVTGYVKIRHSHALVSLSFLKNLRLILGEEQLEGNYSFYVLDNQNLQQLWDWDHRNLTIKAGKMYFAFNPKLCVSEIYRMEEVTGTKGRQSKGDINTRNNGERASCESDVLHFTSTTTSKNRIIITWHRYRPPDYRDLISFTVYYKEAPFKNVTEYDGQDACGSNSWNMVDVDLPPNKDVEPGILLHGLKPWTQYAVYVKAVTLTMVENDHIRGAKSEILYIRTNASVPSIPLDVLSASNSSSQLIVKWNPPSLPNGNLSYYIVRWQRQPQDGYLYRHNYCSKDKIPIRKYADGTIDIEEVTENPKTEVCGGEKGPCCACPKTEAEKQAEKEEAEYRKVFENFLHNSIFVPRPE
Chain of Insulin-like growth factor 1 receptor (Homo sapiens) (P08069 741-1367 limits assumed): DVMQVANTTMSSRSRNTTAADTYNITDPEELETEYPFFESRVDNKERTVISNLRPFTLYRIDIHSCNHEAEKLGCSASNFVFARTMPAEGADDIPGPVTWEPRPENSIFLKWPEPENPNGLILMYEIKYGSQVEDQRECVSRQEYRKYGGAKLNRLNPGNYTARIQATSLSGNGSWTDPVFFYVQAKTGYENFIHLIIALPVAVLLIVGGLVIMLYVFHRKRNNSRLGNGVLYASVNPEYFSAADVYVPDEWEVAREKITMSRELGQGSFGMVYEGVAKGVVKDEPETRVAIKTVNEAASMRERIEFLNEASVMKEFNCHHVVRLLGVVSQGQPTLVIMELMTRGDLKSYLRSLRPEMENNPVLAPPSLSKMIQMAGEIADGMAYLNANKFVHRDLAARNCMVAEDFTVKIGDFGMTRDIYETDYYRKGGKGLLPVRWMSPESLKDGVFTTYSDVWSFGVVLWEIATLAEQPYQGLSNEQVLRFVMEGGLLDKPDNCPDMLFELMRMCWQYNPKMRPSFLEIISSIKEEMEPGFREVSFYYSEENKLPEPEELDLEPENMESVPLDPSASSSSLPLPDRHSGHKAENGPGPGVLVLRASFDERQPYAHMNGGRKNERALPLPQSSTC

For the compound `C[C@]1(O)C[C@@H](c2nc(-c3ccc4ccc(-c5ccccc5)nc4c3)c3c(N)nccn32)C1`, the T1/2 in data set [1] was determined as 12 min.

Turning to `CCOc1cc(-c2ccccc2)nc2cc(-c3nc([C@H]4C[C@@](C)(O)C4)n4ccnc(N)c34)ccc12`, the inhibition in vivo at 2 mg/kg with Mus musculus [2] is 80%; in the data set on Mus musculus [4] it was 80%; in data set [10] it was 66%. The compound further had a Cmax in data set [3] of 2200 nM. The compound further showed a bioavailability in [5] of 63%. The solubility result in [6] is listed as “soluble”. In addition, in the data set on GEO, the TGI result was “Active”. For the same compound, the concentration at 8 h in [7] came out at 320 nM. Moreover, the Tmax in data set [8] turned out to be 30 min. The same compound displayed a concentration at 24 h in data set [9] of under 30 nM. In addition, the clearance in [11] was found to be 5 mL/min/kg. For the same compound, the Vd in data set [12] turned out to be 1.5 L/kg.

`COc1cc(-c2ccccc2)nc2cc(-c3nc([C@H]4C[C@@](C)(O)C4)n4ccnc(N)c34)ccc12`: the concentration at 8 h in data set [13] amounted to 280 nM. The Vd in [14] came out at 2.4 L/kg. Besides, the Tmax in data set [15] was determined as 30 min. In data set [16], the inhibition in vivo at 5 mg/kg turned out to be 64%. This compound also yielded a concentration at 24 h in data set [17] of under 30 nM. The same compound showed a bioavailability in data set [18] of 74%. Moreover, the TGI in data set [19] was under 50%. This compound registered a Cmax in data set [20] of 3.2 µM. Moreover, the clearance in data set [21] amounted to 17 mL/min/kg.
